Source: ChEMBL document CHEMBL1132320, “Evaluation of the desferrithiocin pharmacophore as a vector for hydroxamates” (1999)
“And” between values parts separate entries of the source, which are not always exact repeats. Equal entries are not always repeated.

Columns and labels:
Format in all cases: functional
Rattus norvegicus [1] = experiment: Efficiency is defined as net iron excretion in rats at the dose of 150 umol/kg administered subcutaneously.
Method in brief: (§1)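 Male Sprague–Dawley rats (~400 g) with bile-duct cannulas, under sodium pentobarbital (55 mg/kg ip) anesthesia, housed in metabolic cages with free water. Chelator is given as a single dose in 40% Cremophor RH-40/H2O (v/v). Bile is collected at 3-h intervals for 24 h and urine every 24 h. Iron is measured by flame atomic absorption. Efficiency = (treated minus control iron excretion)/theoretical output, as %; bile/urine split reported.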

Monkey [2] = experiment: The efficiency was calculated by averaging the iron output for 4 days before the administration of the drug, subtracting these numbers from the 2-day iron clearance after the administration of the drug at the dose of 300 umol/kg administered perorally in monkeys.
Method in brief: (§2)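 Cebus apella monkeys iron-loaded with iv iron dextran (200–300 mg Fe/kg per slow 45–60 min infusion, to about 500 mg Fe/kg), rested ≥60 days. Chelator is given in 40% Cremophor RH-40/H2O (v/v). Feces and urine are collected from 4 days before to 5 days after dosing. Iron is measured by flame atomic absorption. Efficiency = (2-day post-drug iron minus 4-day baseline average)/theoretical output, as %.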

Rattus norvegicus [3] = experiment: Efficiency is defined as net iron excretion in rats at the dose of 150 umol/kg administered perorally.; method in brief: as §1
Monkey [4] = experiment: The efficiency was calculated by averaging the iron output for 4 days before the administration of the drug, subtracting these numbers from the 2-day iron clearance after the administration of the drug at the dose of 225 umol/kg administered perorally in monkeys.; method in brief: as §2
Monkey [5] = experiment: The efficiency was calculated by averaging the iron output for 4 days before the administration of the drug, subtracting these numbers from the 2-day iron clearance after the administration of the drug at the dose of 150 umol/kg administered subcutaneously in monkeys.; method in brief: as §2
Monkey [6] = experiment: The efficiency was calculated by averaging the iron output for 4 days before the administration of the drug, subtracting these numbers from the 2-day iron clearance after the administration of the drug at the dose of 150 umol/kg administered perorally in monkeys.; method in brief: as §2
Monkey [7] = experiment: The efficiency was calculated by averaging the iron output for 4 days before the administration of the drug, subtracting these numbers from the 2-day iron clearance after the administration of the drug at the dose of 300 umol/kg administered subcutaneously in monkeys.; method in brief: as §2

SMILES: O=C(C1CSC(c2ncccc2O)=N1)N(O)Cc1ccccc1 (stereo not given)
- Efficiency (Rattus norvegicus [1]): 1.4%
- Efficiency (Monkey [2]): <0.5%
- Efficiency (Rattus norvegicus [3]): 1%

SMILES: O=C(c1ccccc1O)N(O)CCOCCOCCN(O)C(=O)c1ccccc1O
- Efficiency (Rattus norvegicus [1]): 0.8%
- Efficiency (Rattus norvegicus [3]): <0.5%

SMILES: CC(=O)N(O)CCCCCN(O)C(=O)[C@H]1CSC(c2ncccc2O)=N1
- Efficiency (Rattus norvegicus [1]): 8.5%
- Efficiency (Monkey [4]): 3.2% and 12.8%
- Efficiency (Rattus norvegicus [3]): 2.8%

SMILES: CN(O)C(=O)[C@H]1CSC(c2ncccc2O)=N1
- Efficiency (Rattus norvegicus [1]): 5.3%
- Efficiency (Monkey [5]): 11.7%
- Efficiency (Monkey [6]): 6.9%
- Efficiency (Monkey [2]): 13.2%
- Efficiency (Rattus norvegicus [3]): 3.1%

SMILES: O=C(O)[C@H]1CSC(c2ncccc2O)=N1
- Efficiency (Rattus norvegicus [1]): 1.8%
- Efficiency (Monkey [6]): 4.8%
- Efficiency (Monkey [2]): 8%
- Efficiency (Rattus norvegicus [3]): 2.4%
- Efficiency (Monkey [7]): 8.3%

SMILES: O=C([C@H]1CSC(c2ncccc2O)=N1)N(O)CCOCCOCCN(O)C(=O)[C@H]1CSC(c2ncccc2O)=N1
- Efficiency (Rattus norvegicus [1]): 20.6%
- Efficiency (Rattus norvegicus [3]): 4.6%
